Our source for the MIC, ΔTm and IC50 values is ChEMBL document CHEMBL5108008, “Drug screening approach against mycobacterial fatty acyl-AMP ligase FAAL32 renews the interest of the salicylanilide pharmacophore in the fight against tuberculosis” (Bioorg Med Chem, 2022).

Usually MIC stands for the least concentration at which growth counts as inhibited. As a reminder, the ΔTm is the change in melting temperature against a reference sample. In general, IC50 refers to the point on the concentration scale where inhibition reaches its midpoint. Read a high IC50 as a need for much substance.

≈ marks a conversion by molar mass, not a printed value. Where a name gives a salt, the structure may show the parent alone.

Assay [1] concerns Mycobacterium tuberculosis. The assay can be described thus: Antimicrobial activity against Mycobacterium tuberculosis H37Rv incubated for 24 hrs and measured by MTT assay. Type of assay: functional. The essentials: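 Pellicle-grown Mtb bacilli were vortexed with glass beads, clumps removed by slow spin, and set to A600 0.1 in 7H9/0.2% glycerol. 2 µL compound in DMSO (1 mM, or 2-fold serial dilutions) went into 100 µL broth with 100 µL bacteria. Plates ran 6 d at 37 °C, then MTT (1 mg/mL) for 24 h, SDS solubilisation and A570. MIC was the lowest concentration inhibiting growth versus the untreated control.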
(Formazan colour is commonly taken as a measure of viable cells.)

The target in assay [2] is T1, Long-chain-fatty-acid--AMP ligase FadD32 (Mycobacterium tuberculosis (strain ATCC 25618 / H37Rv)) (UniProt O53580).
T1 sequence (whole entry): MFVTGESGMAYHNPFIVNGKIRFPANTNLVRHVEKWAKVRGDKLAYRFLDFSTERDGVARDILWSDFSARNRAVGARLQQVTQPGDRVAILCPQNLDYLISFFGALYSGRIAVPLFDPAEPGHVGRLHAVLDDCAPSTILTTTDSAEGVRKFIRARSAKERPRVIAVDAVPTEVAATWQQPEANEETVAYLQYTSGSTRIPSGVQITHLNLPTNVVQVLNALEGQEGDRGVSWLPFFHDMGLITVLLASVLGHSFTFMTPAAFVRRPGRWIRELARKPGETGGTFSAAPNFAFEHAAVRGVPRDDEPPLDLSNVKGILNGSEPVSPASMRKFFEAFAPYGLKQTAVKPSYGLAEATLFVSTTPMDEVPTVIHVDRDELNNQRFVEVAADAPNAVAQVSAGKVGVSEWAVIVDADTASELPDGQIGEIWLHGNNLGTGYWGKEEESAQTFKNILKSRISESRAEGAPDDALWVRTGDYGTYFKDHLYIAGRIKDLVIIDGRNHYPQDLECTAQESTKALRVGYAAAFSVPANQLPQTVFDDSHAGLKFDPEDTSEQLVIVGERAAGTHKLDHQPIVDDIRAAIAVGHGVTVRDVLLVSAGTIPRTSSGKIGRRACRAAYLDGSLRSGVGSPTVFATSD
Briefly: Binding affinity to Mycobacterium tuberculosis FAAL32 assessed as change in melting temperature at 2.5 uM by NanoDSF assay. An outline of the steps: (§1)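 nanoDSF used 0.5 µM purified FAAL32 with ligand at 0.5–10 µM in 50 mM HEPES pH 7.5, 500 mM NaCl, 5% DMSO. Samples sat 5 min at RT, then were heated 20–70 °C at 1 °C/min. Tm came from the F350/F330 fluorescence ratio; the DMSO-only protein was the reference.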
On the technique in general: Differential scanning fluorimetry follows unfolding on heating by fluorescence.

Assay [3] concerns the target T2, Long-chain-fatty-acid--AMP ligase FadD32 (Mycobacterium tuberculosis (strain ATCC 25618 / H37Rv), UniProt O53580).
T2 sequence (O53580 whole entry): T1 sequence (whole entry)
The assay can be described thus: Inhibition of Mycobacterium tuberculosis FAAL32 using AMPC12 as substrate incubated for 50 mins and measured by spectrophotometric assay. The essentials:
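Purified Mtb FAAL32 was run with lauric acid and ATP in HEPES pH 7.5, MgCl2, DTT and detergent. Pyrophosphatase coupling converted released PPi to Pi, read after 50 min as A630 with a phosphate colour reagent against a Pi calibration curve. Compounds (final 0.5–66 µM, DMSO) were added before the enzyme. IC50 came from a sigmoidal fit of percent inhibition.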

Assay [4] has as its target T1, Long-chain-fatty-acid--AMP ligase FadD32 (Mycobacterium tuberculosis (strain ATCC 25618 / H37Rv)). Briefly: Binding affinity to Mycobacterium tuberculosis FAAL32 assessed as change in melting temperature at 5 uM by NanoDSF assay. The essentials:
as §1

In the case of `CCCCCCCCCCCCCCCC[N+](C)(C)CCN(Cc1ccc(OC)cc1)c1ncccn1` [THONZONIUM BROMIDE], in assay [1], the MIC is greater than 1 µM. `CC(C)(O)c1ccccc1CC[C@@H](SCC1(CC(=O)O)CC1)c1cccc(/C=C/c2ccc3ccc(Cl)cc3n2)c1` [MONTELUKAST] gave a minimal inhibitory concentration (MIC) in assay [1] greater than 1 µM.

The molecule `O=C(Nc1ccc(Oc2ccc(Cl)cc2)c(Cl)c1)c1cc(I)cc(I)c1O` [RAFOXANIDE] yielded a minimal inhibitory concentration (MIC) in assay [1] of 0.08 µM (≈ 0.0501 µg/mL). The ΔTm in assay [2] turned out to be 2.7 °C. In assay [1], `Oc1c(Cl)cc(Cl)c(Cl)c1Cc1c(O)c(Cl)cc(Cl)c1Cl` [HEXACHLOROPHENE] yielded an MIC of 0.08 µM (≈ 0.0326 µg/mL). In assay [1], `O=C(Nc1ccc([N+](=O)[O-])cc1Cl)c1cc(Cl)ccc1O` [NICLOSAMIDE] yielded an MIC of less than 0.4 µM.

As to `NNC(=O)c1ccncc1` [ISONIAZID], the minimum inhibitory concentration (MIC) in assay [1] was 0.6 µM (≈ 0.0823 µg/mL). Turning to VERTEPORFIN, the MIC in assay [1] was greater than 1 µM. In assay [1], `O=C(O)c1cn(C2CC2)c2cc(N3CCNCC3)c(F)cc2c1=O` [CIPROFLOXACIN] gave an MIC of 1.25 µM (≈ 0.414 µg/mL). `CCCCC(CC)CNC(=N)NC(=N)NCCCCCCNC(=N)NC(=N)NCC(CC)CCCC` (stereo unspecified) [ALEXIDINE DIHYDROCHLORIDE] displayed an MIC in assay [1] greater than 1 µM. The same measure, in the same setting: in the case of `O=C(Nc1cc(Cl)cc(Cl)c1O)c1c(O)c(Cl)cc(Cl)c1Cl` [OXYCLOZANIDE] it was 0.32 µM (≈ 0.128 µg/mL); in that of `Clc1ccc(COC(Cn2ccnc2)c2ccc(Cl)cc2Cl)c(Cl)c1` (stereo unspecified) [MICONAZOLE], greater than 1 µM.

In turn, `CC(=O)Oc1ccccc1C(=O)Nc1ncc([N+](=O)[O-])s1` [NITAZOXANIDE] came in with an MIC in assay [1] of 10 µM (≈ 3.07 µg/mL).

In assay [1], `Cc1cc(C(C#N)c2ccc(Cl)cc2)c(Cl)cc1NC(=O)c1cc(I)cc(I)c1O` (stereo unspecified) [CLOSANTEL] returned an MIC of 0.08 µM (≈ 0.053 µg/mL). Moreover, inhibition in assay [3] was half-maximal at 7.7 µM (IC50). In assay [4], the shift in melting temperature (ΔTm) was found to be 2.7 °C.
